Assay results reported in PMC9055277 (RSC Advances, 2020).

Key:
[1] = tested on: Salmonella typhimurium TA98; assay: Salmonella/microsome test; format: cell-based
[2] = tested on: Salmonella typhimurium TA100; assay: Salmonella/microsome test; format: cell-based
FS-DNA bound to EtBr = assay: Fluorescence quenching of EtBr–FS-DNA system; format: binding, fish; conditions: EtBr–FS-DNA (DNA : EtBr 10 : 1), ligand 0–70 μM, Stern–Volmer equation
In short: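 FS-DNA stock in Tris–HCl pH 7.4, kept at 4 °C for up to 72 h, with purity checked by A260/A280 > 1.8. EtBr stock (3.0 × 10⁻³ mol L⁻¹, ethanol) was made fresh. DNA and EtBr were premixed 15 min at 25 °C. Ligand was diluted from water stock in Tris–HCl, added, and incubated 15 min. Slits were 5/10 nm. KSV is the slope of I₀/I vs [Q].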

fish sperm DNA (FS-DNA) = assay: UV-Vis absorption titration of ligands with FS-DNA; format: binding; conditions: on addition of FS-DNA; band 335 nm (1S3), 345 nm (2S3)
In short: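 FS-DNA stock was in Tris–HCl pH 7.4 (A260/A280 > 1.8). Test compound (10 μM, diluted from water stock in Tris–HCl) was titrated with FS-DNA (0–20 μM). Tubes were shaken and incubated 15 min, then scanned 200–800 nm in triplicate. The spectrum of DNA alone was subtracted. Kb came from the Benesi–Hildebrand plot of [DNA]/(εa − εf) vs [DNA] as slope/intercept.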

[3] = −S9, control set of the 2S3 experiment (concentration cell empty)
[4] = TA100, absence of metabolic activation system (−S9)
[5] = TA100, presence of metabolic activation system (+S9)
[6] = TA98, absence of metabolic activation system (−S9)
[7] = TA98, presence of metabolic activation system (+S9), 2S3: at 0.40, 0.20 and 0.10 mg per plate

**Q.** `Nc1ccc([N+](=O)[O-])cc1N` [NPD, 4-nitro-o-phenylenediamine, reference compound] was tested. Which “revertant colonies TA98 −S9, positive control” value ([1]; 200 μg mL^−1, −S9, control set of the 1S3 experiment) did it give?
**A.** 4260 ± 291.75

**Q.** And the “revertant colonies TA98 −S9, positive control” value [1, 3]?
**A.** 3808.40 ± 221.78

**Q.** For `[N-]=[N+]=[N-].[Na+]` [SA, sodium azide, reference compound], which “revertant colonies TA100 −S9, positive control” value ([2]; 1 μg mL^−1, −S9, control set of the 1S3 experiment) is on record?
**A.** 1497.2 ± 230.28

**Q.** What about the “revertant colonies TA100 −S9, positive control” value [2, 3] of the same compound?
**A.** 1506.40 ± 114.82

**Q.** With `NC(=O)COc1ccc(-c2cc(=O)c3c(OCC(N)=O)cc(OCC(N)=O)cc3o2)cc1` [2S3, 2,2′-((2-(4-(2-Amino-2-oxoethoxy)phenyl)-4-oxo-4H-chromene-5,7-diyl)bis(oxy))diacetamide] as the compound, how does the “revertant colonies TA100 +S9” value ([2]; 0.02 mg per plate) read?
**A.** 187.40 ± 18.93 a1b3

**Q.** What about the “revertant colonies TA100 −S9” value ([2]; 0.02 mg per plate) of the same compound?
**A.** 182.40 ± 9.15 a2b3

**Q.** And the “revertant colonies TA100 +S9” value ([2]; 0.05 mg per plate)?
**A.** 190.80 ± 11.16 a2b3

**Q.** What about the “revertant colonies TA100 −S9” value ([2]; 0.05 mg per plate) of the same compound?
**A.** 195.40 ± 6.96 a3b3

**Q.** What about the “revertant colonies TA100 +S9” value ([2]; 0.10 mg per plate) of the same compound?
**A.** 196.60 ± 15.75 a2b3

**Q.** What about the “revertant colonies TA100 −S9” value ([2]; 0.10 mg per plate) of the same compound?
**A.** 185.60 ± 7.20 a2b3

**Q.** What about the “revertant colonies TA100 +S9” value ([2]; 0.20 mg per plate) of the same compound?
**A.** 183.60 ± 9.35 a2b3

**Q.** And the “revertant colonies TA100 −S9” value ([2]; 0.20 mg per plate)?
**A.** 200.00 ± 8.44 a2b3

**Q.** What about the “revertant colonies TA100 +S9” value ([2]; 0.40 mg per plate) of the same compound?
**A.** 210.40 ± 2.31 a3b3

**Q.** What about the “revertant colonies TA100 −S9” value ([2]; 0.40 mg per plate) of the same compound?
**A.** 171.40 ± 8.55 a1b3

**Q.** What about the “effect on number of revertant colonies (mutagenicity), in words” value (shortened to “effect on number of revertant colonies”) [2, 4] of the same compound?
**A.** significantly increased

**Q.** And the “effect on number of revertant colonies” value [2, 5]?
**A.** significantly increased

**Q.** And the “quenching constant KSV” value (FS-DNA bound to EtBr)?
**A.** 19600 M⁻¹

**Q.** And the “revertant colonies TA98 +S9” value ([1]; 0.02 mg per plate)?
**A.** 15.60 ± 2.52 b3

**Q.** What about the “revertant colonies TA98 −S9” value ([1]; 0.02 mg per plate) of the same compound?
**A.** 17.00 ± 1.00 b3

**Q.** What about the “revertant colonies TA98 +S9” value ([1]; 0.05 mg per plate) of the same compound?
**A.** 18.40 ± 1.74 b3

**Q.** What about the “revertant colonies TA98 −S9” value ([1]; 0.05 mg per plate) of the same compound?
**A.** 17.40 ± 1.12 b3

**Q.** And the “revertant colonies TA98 +S9” value ([1]; 0.10 mg per plate)?
**A.** 25.40 ± 1.83 a2b3

**Q.** What about the “revertant colonies TA98 −S9” value ([1]; 0.10 mg per plate) of the same compound?
**A.** 20.00 ± 2.25 b3

**Q.** What about the “revertant colonies TA98 +S9” value ([1]; 0.20 mg per plate) of the same compound?
**A.** 22.00 ± 1.37 a2b3

**Q.** And the “revertant colonies TA98 −S9” value ([1]; 0.20 mg per plate)?
**A.** 16.60 ± 1.80 b3

**Q.** What about the “revertant colonies TA98 +S9” value ([1]; 0.40 mg per plate) of the same compound?
**A.** 24.60 ± 2.11 a2b3

**Q.** And the “revertant colonies TA98 −S9” value ([1]; 0.40 mg per plate)?
**A.** 19.20 ± 2.08 b3

**Q.** What about the “effect on number of revertant colonies” value [1, 6] of the same compound?
**A.** did not cause an increase

**Q.** What about the “effect on number of revertant colonies” value [1, 7] of the same compound?
**A.** statistically significant increase

**Q.** What about the Hypochromism (fish sperm DNA (FS-DNA)) of the same compound?
**A.** 20.91%

**Q.** Which “revertant colonies TA100 +S9” value ([2]; 0.02 mg per plate) does the source give for `NC(=O)COc1cc(OCC(N)=O)c2c(=O)c(OCC(N)=O)c(-c3ccc(OCC(N)=O)c(OCC(N)=O)c3)oc2c1` [1S3, 2,2′,2′′-((2-(3,4-bis(2-amino-2-oxoethoxy)phenyl)-4-oxo-4H-chromene-3,5,7-triyl)tris(oxy))triacetamide] here?
**A.** 47.00 ± 7.16 a3b3

**Q.** And the “revertant colonies TA100 −S9” value ([2]; 0.02 mg per plate)?
**A.** 112.40 ± 3.28 a3b3

**Q.** What about the “revertant colonies TA100 +S9” value ([2]; 0.05 mg per plate) of the same compound?
**A.** 48.80 ± 12.85 a2b3

**Q.** And the “revertant colonies TA100 −S9” value ([2]; 0.05 mg per plate)?
**A.** 94.00 ± 8.43 a3b3

**Q.** And the “revertant colonies TA100 +S9” value ([2]; 0.10 mg per plate)?
**A.** 62.00 ± 4.95 a3b3

**Q.** And the “revertant colonies TA100 −S9” value ([2]; 0.10 mg per plate)?
**A.** 85.00 ± 7.17 a3b3

**Q.** What about the “revertant colonies TA100 +S9” value ([2]; 0.20 mg per plate) of the same compound?
**A.** 47.00 ± 6.73 a3b3

**Q.** And the “revertant colonies TA100 −S9” value ([2]; 0.20 mg per plate)?
**A.** 80.20 ± 10.65 a2b3

**Q.** And the “revertant colonies TA100 +S9” value ([2]; 0.40 mg per plate)?
**A.** 82.20 ± 5.37 a3b3

**Q.** And the “revertant colonies TA100 −S9” value ([2]; 0.40 mg per plate)?
**A.** 88.80 ± 14.07 a2b3

**Q.** What about the “effect on number of revertant colonies” value [2, 4] of the same compound?
**A.** did not cause any detectable increase

**Q.** And the “effect on number of revertant colonies” value [2, 5]?
**A.** did not cause any detectable increase

**Q.** And the “quenching constant KSV” value (FS-DNA bound to EtBr)?
**A.** 18300 M⁻¹

**Q.** What about the “revertant colonies TA98 +S9” value ([1]; 0.02 mg per plate) of the same compound?
**A.** 9.00 ± 0.44 a3b3

**Q.** What about the “revertant colonies TA98 −S9” value ([1]; 0.02 mg per plate) of the same compound?
**A.** 12.00 ± 1.41 a1b3

**Q.** And the “revertant colonies TA98 +S9” value ([1]; 0.05 mg per plate)?
**A.** 7.80 ± 1.11 a2b3

**Q.** And the “revertant colonies TA98 −S9” value ([1]; 0.05 mg per plate)?
**A.** 14.40 ± 2.20 b3

**Q.** What about the “revertant colonies TA98 +S9” value ([1]; 0.10 mg per plate) of the same compound?
**A.** 14.00 ± 2.60 b3

**Q.** What about the “revertant colonies TA98 −S9” value ([1]; 0.10 mg per plate) of the same compound?
**A.** 12.20 ± 0.66 a2b3

**Q.** And the “revertant colonies TA98 +S9” value ([1]; 0.20 mg per plate)?
**A.** 11.20 ± 2.97 b3

**Q.** And the “revertant colonies TA98 −S9” value ([1]; 0.20 mg per plate)?
**A.** 13.20 ± 1.01 a1b3

**Q.** And the “revertant colonies TA98 +S9” value ([1]; 0.40 mg per plate)?
**A.** 7.20 ± 1.68 a1b3

**Q.** What about the “revertant colonies TA98 −S9” value ([1]; 0.40 mg per plate) of the same compound?
**A.** 11.60 ± 1.63 a1b3

**Q.** And the “effect on number of revertant colonies” value [1, 6]?
**A.** did not cause any detectable increase

**Q.** And the “effect on number of revertant colonies” value [1, 7]?
**A.** did not cause any detectable increase

**Q.** And the Hypochromism (fish sperm DNA (FS-DNA))?
**A.** 22.54%
